C8 TRAIL sens = viability loss with TRAIL in NB7+C8 cells, primary screen, TRAIL sensitizer project, cell-based, ATPlite luminescence | inhibition (viability loss, TRAIL sensitization), % at 10 µM | 1% of 360,000 active | AID 624354, 2012;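 active = compounds causing at least 50% loss of cell viability in the single-dose screen, relative to plate controls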
FLuc inhib CS = firefly luciferase enzyme inhibitors, primary screen, artefact control for luciferase-based inhibitor screens, biochemical, luminescence, ATPLite; Luciferin 4-monooxygenase (Photinus pyralis), P08659; 10 min; inhibition, % at 10 µM; 1.5% of 200,000 active; AID 1006, 2008;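 active = inhibition above about 50% when tested at 10 µM, limit read from the data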
Target sequence (P08659 whole entry, looked up): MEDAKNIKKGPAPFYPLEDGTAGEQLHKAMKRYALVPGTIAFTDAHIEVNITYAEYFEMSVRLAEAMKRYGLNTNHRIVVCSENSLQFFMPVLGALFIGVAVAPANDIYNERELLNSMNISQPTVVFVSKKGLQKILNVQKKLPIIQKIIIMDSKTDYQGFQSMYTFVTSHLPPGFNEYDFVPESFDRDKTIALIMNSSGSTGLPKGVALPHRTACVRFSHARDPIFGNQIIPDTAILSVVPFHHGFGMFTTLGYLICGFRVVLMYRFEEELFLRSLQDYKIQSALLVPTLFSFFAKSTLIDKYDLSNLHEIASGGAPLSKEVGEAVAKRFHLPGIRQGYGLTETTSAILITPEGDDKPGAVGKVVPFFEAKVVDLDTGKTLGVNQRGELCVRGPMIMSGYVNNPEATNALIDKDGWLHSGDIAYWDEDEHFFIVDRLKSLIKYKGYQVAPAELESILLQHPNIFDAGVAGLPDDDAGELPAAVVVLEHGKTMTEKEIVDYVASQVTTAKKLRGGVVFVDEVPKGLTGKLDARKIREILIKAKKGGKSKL
FLuc act counter = FLuc activators, initial screening, artefact control for FLuc-dependent activation tests, biochemical, ATPlite luminescence; activation factor at 10 µM; Luciferin 4-monooxygenase (Photinus pyralis), P08659; ATPlite luciferase biochemical, 10 min; 0 = ATP-free wells, 1 = DMSO control; 200,000 tested, under 10 active;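 active = luciferase activation factor, scaled between plate controls, of at least 2 with compound at 10 µM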
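System: cell-free luciferase reagent; medium: PBS as buffer for the ATP substrate; doses: test compounds dosed from 2 mM stocks in 100% DMSO; incubation: 10 min, room temperature; measured by: luminescence from luciferase reaction; read-out: luciferase activation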
PPC-1+TRAIL kill = compounds killing PPC-1 cancer cells with TRAIL present, primary screen, TRAIL potentiator project, ATPLite luminescence, uHTS | PPC-1 cells + TRAIL, ATPLite viability luminescence | 0.41% of 220,000 active | cell killing (% activity), % at 4 µM or 5 µM;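 active = cell killing above 50% in the first pass at 4 µM, then a duplicate retest at 5 µM averaging 50% or more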;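 also: plate controls were cells with TRAIL plus DMSO for no effect and medium-only wells lacking cells for full effect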
* marks the source's active call; other numbers are inactive results; · = not tested or not shown. A selection: hits, their analogues and other compounds. The true share with any hit is near 1.5%.

SMILES | C8 TRAIL sens | FLuc inhib CS | FLuc act counter | PPC-1+TRAIL kill
COc1cc(/C=N/NC(=O)c2cc(-c3cccs3)nc3ccccc23)ccc1O | 6 | · | · | 0
O=C(Cn1nc2n(c1=O)-c1ccccc1SC2)N/N=C/c1ccncc1 | 3 | · | · | 12
CCOC(=O)Cc1ccc2sc(-c3ccccc3)nc2c1 | 39 | 74* | 0.3 | -5
Nc1ncnc(Sc2ccc(Cl)cc2)c1[N+](=O)[O-] | 15 | -6 | 1.1 | 12
CC(=O)Nc1ccc(NC2=Nc3ccccc3N3C2=Nc2c(c(C)nn2-c2ccccc2)C3c2ccccc2)cc1 (stereo unspecified) | 72* | -3 | 1 | 16
CC(=O)c1cccc(CN(C)CC2CCCN(CCc3ccccc3C)C2)c1 (stereo unspecified) | 1 | · | · | ·
Cc1ccc(NC(=O)c2ccc(NCCCN3CCOCC3)c([N+](=O)[O-])c2)cc1Cl | 15 | -3 | 1 | 21
COc1cccc(N=Nc2c(N)[nH]n3c(=O)cc(-c4ccccc4)nc23)c1 | 23 | 7 | 0.9 | 21
CCC(=O)OCC(=O)c1cc(C)n(-c2ccc(Br)cc2)c1C | 7 | 59* | 0.4 | -3
Nc1ccccc1C(=O)NN=Cc1cccnc1 | 60* | · | · | ·
COc1ccc(C(=O)Nc2ccccc2C(=O)Nc2cccnc2)cc1 | 53* | · | · | ·
N/C(=N\OC(=O)c1cccc([N+](=O)[O-])c1)c1ccccn1 | 16 | 67* | 0.3 | 21
Cc1ccc(NC(=O)C2C(=O)N(C)c3ccccc32)cc1 (stereo unspecified) | -5 | 76* | 0.2 | 27
Nc1ccc(Nc2nc(-c3ccncc3)cs2)cc1 | 25 | 59* | 0.4 | 11
CNS(=O)(=O)c1cccc(C(=O)OCC(=O)Nc2ccc(N3CCCCC3)cc2)c1 | -2 | 4 | 1 | 15
COc1ccc(C(=O)COc2ccc(C)cc2NC(C)=O)cc1 | 7 | · | · | -18
O=C(O)c1ccc(COc2ccccc2Cl)cc1 | -12 | 3 | 1 | 21
CC1=C(C(=O)N(C)C)CC(CC(=O)NCCc2ccccn2)C(=O)N1CCCN1CCCC1=O (stereo unspecified) | -3 | · | · | ·
O=C(NC1=NCCS1)c1sc2cc(Cl)cc(Cl)c2c1Cl | 1 | -7 | 1.1 | 12
O=C(Cc1cccc(NC(=O)C2CCCN(C(=O)c3ccccc3)C2)c1)Nc1ccc(C(=O)N2CCOCC2)cc1 (stereo unspecified) | -21 | · | · | ·
CCNC(=O)C1(C)CCCN1Cc1c(F)cccc1F (stereo unspecified) | 5 | · | · | ·
Cc1ccc(S(=O)(=O)N2C[C@H]3[C@H]4C(=O)N(C)C(=O)[C@H]4CC(=O)[C@H]3[C@@H]2c2ccccc2F)cc1 | -10 | · | · | ·
Nc1nc(Sc2ccc([N+](=O)[O-])c3nonc23)c2[nH]cnc2n1 | 75* | · | · | ·
O=C(Nc1nc2ccccc2s1)c1cnccn1 | 34 | 59* | 0.4 | 37
Cc1nc(N/N=C/c2ccccn2)sc1C | · | 94* | 0.1 | 70*
SMILES | C8 TRAIL sens | FLuc inhib CS | FLuc act counter | PPC-1+TRAIL kill
N#Cc1ccc(OCC(=O)N2CCCC2=O)cc1 | 17 | · | · | ·
COc1cc(OC)c2c(=O)cc(-c3ccccc3)oc2c1 | 32 | 58* | 0.4 | 36
CCCC(=O)Nc1ccc(C2C(=O)c3ccccc3C2=O)cc1 | 76* | · | · | ·
COCCNC(=O)c1cc(-c2ccc3c(c2)OCO3)on1 | 40 | 56* | 0.4 | 17
O=C(NCc1cccs1)c1ccc2nc([C@@H]3O[C@H](CO)[C@H](O)[C@H](O)[C@H]3O)[nH]c2c1 | 14 | · | · | ·
COC(=O)[C@]12CCCCC=C1N(CCc1ccc(OC)c(OC)c1)C(=O)[C@H](CC(=O)NCc1ccc(C)o1)C2 | -10 | · | · | ·
CCOC(=O)C(C)Sc1nnc(NC(=O)c2ccc3c(c2)OCO3)s1 (stereo unspecified) | 16 | 12 | 0.9 | 12
COc1cc(F)ccc1-c1cc(C(=O)NCc2ccc(C(F)(F)F)cc2)[nH]n1 | 4 | · | · | ·
Nc1c(Cl)ncnc1N/N=C/c1ccnc2ccccc12 | 10 | 53* | 0.5 | 40
CC(NC(=O)CSc1nnnn1C1CC1)c1ccccc1Br (stereo unspecified) | 13 | · | · | ·
Cc1nc(C)c(-c2ccc(SCC(=O)Nc3cccc(Cl)c3C)nn2)s1 | 10 | · | · | ·
O=C(Nc1ccc(Cl)cn1)c1cccc2c(Br)cccc12 | 38 | · | · | ·
Cc1cccc(N(Cc2cc(=O)[nH]c3ccccc23)C(=O)CCl)c1 | 84* | · | · | ·
Cc1cc(O)c(/C=N/Nc2ccc(Cl)cc2)c(=O)o1 | -1 | 89* | 0.1 | -4
COc1ccc2nc(NC(=O)c3cccc(N4C(=O)CCC4=O)c3)sc2c1 | 58* | · | · | ·
O=C(Oc1c(CN2CCOCC2)cc(Cl)c2cccnc12)c1ccccc1Br | 55* | · | · | 0
COc1ccc(-c2csc(NC(C)=O)n2)cc1OC | -9 | 11 | 0.9 | 15
O=C(Cc1ccccc1)Nc1nccs1 | -5 | · | · | ·

Source: PubChem
